The source made the active and inactive calls.
Assays:
MDA-MB-231 [1] = experiment: Effect on human MDA-MB-231 cells assessed as RPS6KA2 protein expression by Western blot analysis; format: functional, cell-based
BT-549 [2] = experiment: Effect on human BT-549 cells assessed as JunD protein expression by Western blot analysis; format: functional, cell-based
MDA-MB-231 [3] = experiment: Effect on human MDA-MB-231 cells assessed as JunD protein expression by Western blot analysis; format: functional, cell-based
BT-549 [4] = experiment: Antiproliferative activity in human BT-549 cells assessed as cell viability at 1 uM by CCK-8 assay; format: functional, cell-based
BT-549 [5] = experiment: Effect on human BT-549 cells assessed as RPS6KA2 protein expression by Western blot analysis; format: functional, cell-based
MDA-MB-231 [6] = experiment: Effect on human MDA-MB-231 cells assessed as suppression of tumor sphere formation at 1 uM by Tumor sphere assay; format: functional, cell-based
BT-549 [7] = experiment: Inhibition of cell migration in human BT-549 cells at 1 uM by transwell invasion assay; format: functional, cell-based
BT-549 [8] = experiment: Antiproliferative activity in human BRD4-knockdown BT-549 cells assessed as cell growth at 1 uM by CCK-8 assay; format: functional, cell-based
How it was run: (§1)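 Vector control or BRD4-knockdown cells, 3000/well, adhered overnight, then DMSO or osimertinib for 48 h; growth by CCK-8, normalized to DMSO-treated control. Triplicates, mean ± SD; one-way ANOVA, vehicle vs osimertinib in knockdown clones.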

MDA-MB-231 [9] = experiment: Antitumor activity against human MDA-MB-231 cells xenografted in BALB/c nude mouse model assessed as reduction of tumor size in the presence of osimertinib at 35 mg/kg/day, sc administered every 2 days for 30 days; format: functional, organism-based; conditions: time 30.0 day
How it was run: (§2)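 MDA-MB-231 xenografts used 1 × 10^6 cells injected subcutaneously into female BALB/c nude mice (4–6 weeks). Animals were split into four groups (n = 7) at ~100 mm3: vehicle, osimertinib 10 mg/kg, 35 mg/kg agent, or the combination, each given every 2 days. Volume was measured by calliper as length × width²/2; tumours were weighed at end.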

MDA-MB-231 [10] = experiment: Inhibition of cell migration in human MDA-MB-231 cells at 1 uM by transwell invasion assay; format: functional, cell-based
How it was run: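 Invasion assay: 1 × 10^5 cells seeded in Matrigel-coated upper Boyden chamber; lower chamber held serum-free medium with 100 nM LPA. After 24 or 48 h, invaded cells stained with crystal violet and counted.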

MDA-MB-231 [11] = experiment: Antiproliferative activity in human MDA-MB-231 cells assessed as reduction in size of tumor sphere at 1 uM by Tumor sphere assay; format: functional, cell-based
MDA-MB-231 [12] = experiment: Induction of apoptosis in human MDA-MB-231 cells assessed as caspase-3 cleavage in the presence of osimertinib at 1 uM by Western blotting analysis; format: functional, cell-based
MDA-MB-231 [13] = experiment: Antitumor activity against human MDA-MB-231 cells xenografted in BALB/c nude mouse model assessed as reduction of tumor weight in the presence of osimertinib at 35 mg/kg/day, sc administered every 2 days for 30 days; format: functional, organism-based; conditions: time 30.0 day; how it was run: as §2
BT-549 [14] = experiment: Antiproliferative activity in human BT-549 cells assessed as reduction in size of tumor sphere at 1 uM by Tumor sphere assay; format: functional, cell-based
MDA-MB-231 [15] = experiment: Antiproliferative activity in human BRD4-knockdown MDA-MB-231 cells assessed as cell growth at 1 uM by CCK-8 assay; format: functional, cell-based; how it was run: as §1
MDA-MB-231 [16] = experiment: Induction of apoptosis in human MDA-MB-231 cells in the presence of osimertinib at 1 uM by flow cytometry analysis; format: functional, cell-based
How it was run: (§3)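 Cells given JQ1 and/or osimertinib, then stained with Annexin V-FITC plus propidium iodide (10 min, room temperature, dark; 1 × 10^6 cells/ml in binding buffer after two PBS washes) and analysed by flow cytometry; one-way ANOVA.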

BT-549 [17] = experiment: Effect on human BT-549 cells assessed as suppression of tumor sphere formation at 1 uM by Tumor sphere assay; format: functional, cell-based
MDA-MB-231 [18] = experiment: Antiproliferative activity in human MDA-MB-231 cells assessed as inhibited cell growth at 1 uM by CCK-8 assay; format: functional, cell-based
BT-549 [19] = experiment: Induction of apoptosis in human BT-549 cells in the presence of osimertinib at 1 uM by flow cytometry analysis; format: functional, cell-based; how it was run: as §3
BT-474 = experiment: Antiproliferative activity in human BT-474 cells assessed as cell growth at 1 uM by CCK-8 assay; format: functional, cell-based
How it was run: (§4)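 Cells grown in 10% FBS medium (DMEM for BT-474 and MDA-MB-231) and seeded at 3000 cells/well, adhering overnight. Exposed to 1 μM for 48 h, with DMSO as control. Growth read by CCK-8 as background-subtracted signal normalized to the DMSO control. Mean ± SD of triplicates.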

MDA-MB-231 [20] = experiment: Antiproliferative activity in human MDA-MB-231 cells assessed as cell growth at 1 uM by CCK-8 assay; format: functional, cell-based; how it was run: as §4
BT-549 [21] = experiment: Antiproliferative activity in human BT-549 cells assessed as reduced cell growth co-treated with GDC-0994 at 1 uM by CCK-8 assay; format: functional, cell-based
How it was run: (§5)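 MDA-MB-231 (DMEM + 10% FBS) or BT549 (RPMI-1640 + 10% FBS) seeded at 3000 cells/well and left to adhere overnight. Treated 48 h with the kinase inhibitors alone, combined, or together with JQ1. Growth measured by CCK-8 and normalized to the DMSO-treated control after background subtraction. Triplicates, mean ± SD, one-way ANOVA against JQ1 alone.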

MDA-MB-231 [22] = experiment: Antiproliferative activity in human MDA-MB-231 cells assessed as reduced cell growth co-treated with GDC-0994 at 1 uM by CCK-8 assay; format: functional, cell-based; how it was run: as §5
MDA-MB-231 [23] = experiment: Effect on human MDA-MB-231 cells assessed as decrease in RSK3 protein expression in the presence of GDC-0994 at 1 uM by Western blot analysis; format: functional, cell-based
BT-549 [24] = experiment: Antiproliferative activity in human BT-549 cells assessed as reduction in cell growth at 1 uM by CCK-8 assay; format: functional, cell-based
MDA-MB-231 [25] = experiment: Antiproliferative activity in human MDA-MB-231 cells assessed as reduction in cell growth at 1 uM by CCK-8 assay; format: functional, cell-based
MDA-MB-231 [26] = experiment: Effect on human MDA-MB-231 cells assessed as RSK3 protein expression in the presence of XMD8-92 at 1 uM by Western blot analysis; format: functional, cell-based
MDA-MB-231 [27] = experiment: Effect on human MDA-MB-231 cells assessed as EGFR protein expression at 1 uM by Western blot analysis; format: functional, cell-based
MDA-MB-231 [28] = experiment: Antiproliferative activity in human MDA-MB-231 cells assessed as reduced cell growth co-treated with XMD8-92 at 1 uM by CCK-8 assay; format: functional, cell-based; how it was run: as §5
BT-549 [29] = experiment: Antiproliferative activity in human BT-549 cells assessed as reduced cell growth co-treated with XMD8-92 at 1 uM by CCK-8 assay; format: functional, cell-based; how it was run: as §5

COc1cc2c(cc1-c1c(C)noc1C)ncc1[nH]c(=O)n([C@H](C)c3ccccn3)c12
active: Activity (MDA-MB-231 [1]) | Activity (BT-549 [2]) | Activity (MDA-MB-231 [3]) | Activity (BT-549 [4]) | Activity (BT-549 [5])

C=CC(=O)Nc1cc(Nc2nccc(-c3cn(C)c4ccccc34)n2)c(OC)cc1N(C)CCN(C)C
active: Activity (MDA-MB-231 [6]) | inhibition (BT-549 [7]) | Activity (BT-549 [8]) | Activity (MDA-MB-231 [9]) | inhibition (MDA-MB-231 [10]) | Activity (MDA-MB-231 [11]) | Activity (MDA-MB-231 [12]) | Activity (MDA-MB-231 [13]) | Activity (BT-549 [14]) | Activity (MDA-MB-231 [15]) | Activity (MDA-MB-231 [16]) | Activity (BT-549 [17]) | Activity (BT-549 [4]) | Activity (MDA-MB-231 [18]) | Activity (BT-549 [19])

Oc1c(F)cc(-c2cnccc2-c2ccc(N3CCOCC3)cc2)cc1F
active: Activity (BT-474) | Activity (MDA-MB-231 [20])

CCOc1cc(N2CCC(O)CC2)ccc1Nc1ncc2c(n1)N(C)c1ccccc1C(=O)N2C
active: Activity (BT-549 [21]) | Activity (MDA-MB-231 [22]) | Activity (MDA-MB-231 [23])

C[S+]([O-])c1ccc(-c2nc(-c3ccc(F)cc3)c(-c3ccncc3)[nH]2)cc1 (stereo not drawn)
active: Activity (BT-549 [24]) | Activity (MDA-MB-231 [25])

CN1CCN(c2ccc(-c3ccncc3-c3cc(F)c(O)c(F)c3)cc2)CC1
active: Activity (BT-474) | Activity (MDA-MB-231 [20])

CCNC(=O)C[C@@H]1N=C(c2ccc(Cl)cc2)c2cc(OC)ccc2-n2c(C)nnc21
active: Activity (MDA-MB-231 [1]) | Activity (BT-549 [2]) | Activity (MDA-MB-231 [3]) | Activity (BT-549 [4]) | Activity (BT-549 [5])

Cn1nccc1Nc1nccc(-c2ccn([C@H](CO)c3ccc(Cl)c(F)c3)c(=O)c2)n1
active: Activity (MDA-MB-231 [26]) | Activity (MDA-MB-231 [27]) | Activity (MDA-MB-231 [28]) | Activity (BT-549 [29])
